Results gathered from unrelated publications.
Lines come from different studies, so protocols differ.
Target: Homeodomain-interacting protein kinase 4 (HIPK4, Homo sapiens, UniProt Q8NE63)
One construct used (Q8NE63 1-616): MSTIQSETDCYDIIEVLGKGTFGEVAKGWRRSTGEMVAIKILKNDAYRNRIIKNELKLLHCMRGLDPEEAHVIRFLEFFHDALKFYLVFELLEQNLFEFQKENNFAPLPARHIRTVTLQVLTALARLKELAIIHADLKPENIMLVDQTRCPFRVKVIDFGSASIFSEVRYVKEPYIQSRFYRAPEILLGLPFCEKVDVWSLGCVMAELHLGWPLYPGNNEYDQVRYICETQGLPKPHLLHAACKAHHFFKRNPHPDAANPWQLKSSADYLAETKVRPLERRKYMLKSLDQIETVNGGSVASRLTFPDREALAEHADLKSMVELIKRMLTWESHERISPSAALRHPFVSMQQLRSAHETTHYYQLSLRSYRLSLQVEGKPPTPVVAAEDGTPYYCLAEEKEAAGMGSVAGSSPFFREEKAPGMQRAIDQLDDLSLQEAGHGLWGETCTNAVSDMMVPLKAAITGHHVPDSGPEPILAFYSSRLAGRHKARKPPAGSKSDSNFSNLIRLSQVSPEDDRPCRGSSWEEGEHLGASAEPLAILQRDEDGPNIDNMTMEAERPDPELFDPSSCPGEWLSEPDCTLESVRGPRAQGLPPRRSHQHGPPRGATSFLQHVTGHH

SMILES | read-out | action | technique | tested at | endpoint | result
Cc1nn(C)cc1-c1nc2c(N3CCN(Cc4ccc(Cl)cc4)CC3)c(Cl)cnc2[nH]1 | binding | – | competition with immobilised ligand | 1 µM | remaining binding | 85%
Cn1cc(-c2cccc(N3CCc4c(sc5c4CC(C)(C)C5)C3=O)c2CO)cc(Nc2ccncn2)c1=O | enzyme activity | inhibitor | – | 1 µM | inhibition | 11%
CC(C)(C)c1cc(C=C(C#N)C#N)cc(Br)c1O | enzyme activity | inhibitor | – | 0.5 µM | remaining activity | 103%
Cn1cncc1[C@](O)(COc1ccc(C#N)cc1-c1ccc(OC(F)(F)F)cc1)c1ccc(C#N)cc1 | cell-free assay | – | competition with immobilised ligand | 1 µM | remaining binding | 86%
Nc1ncc(-c2nc(N3CCOCC3)nc(N3CCOCC3)n2)c(C(F)F)n1 | binding | – | competition with immobilised ligand | 10 µM | remaining binding | 100%
COc1ncccc1-c1cnn2ccc(N3CCN(C(=O)OC(C)C)CC3)nc12 | binding | – | competition with immobilised ligand | 1 µM | remaining binding | 99%
Cn1cc(-c2cc(F)cc(N3CCn4c(cc5c4CCCC5)C3=O)c2CO)cc(Nc2ccc(N3CCN(C4COC4)CC3)cn2)c1=O | enzyme activity | inhibitor | – | 0.1 µM | inhibition | 11%
O=c1[nH]c2ccccc2n1C1CCN(Cc2ccc(-c3[nH]c4cc5ncnc5cc4nc3-c3ccccc3)cc2)CC1 | cell-free assay | – | – | 0.5 µM | remaining signal | 99.3%
